The target in data set [1] is T1, Kappa-type opioid receptor (Homo sapiens, UniProt P41145). The data set is described as follows: Agonist activity at human recombinant kappa opioid receptor expressed in CHO cells assessed as [35S]GTP-gamma-S binding after 3 hrs by liquid scintillation counting relative to (-)U50488. The data set is classed as functional, cell-based. In short, it runs like this: (§1)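 hKOP-CHO membranes (50 μg protein) were incubated with 50 pM [35S]GTP-γ-S and 40 μM GDP. Final buffer was 50 mM Tris-HCl pH 7.4, 100 mM NaCl, 10 mM MgCl2, 1 mM EDTA, 1 mM DTT and 0.1% BSA. Incubation ran 3 hr at 25 °C. Nonspecific binding was set with 40 μM GTP-γ-S. Bound label was separated by vacuum filtration through GF/B and counted.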

Data set [2] addresses T2, Delta-type opioid receptor (Homo sapiens, UniProt P41143). The data set is described as follows: Displacement of [3H]DADLE from human recombinant delta opioid receptor expressed in CHO cells at 10 uM after 2 hrs by liquid scintillation counting. The data set is classed as cell-based. The method in brief: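 Radioligand (~2 nM) competition on human opioid receptor CHO membranes in Tris-HCl pH 7.4, 2 hr at 25 °C, with GF/B filtration and scintillation counting. Results are percent of control produced by a single test drug concentration, 1 μM or 10 μM as the line states. Nonspecific binding was set by 20 μM levallorphan (DADLE, DAMGO) or 1 μM (−)-U69,593 (U69,593).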

Data set [3] in a line: Chemical solubility of the compound in 50 mM Tris-HCl at pH 7.4. The data set is classed as physicochemical. The settings on record: buffer.
Data set [4] can be described thus: Chemical solubility of the compound in THF. The data set is classed as physicochemical.
The target of data set [5] is T1, Kappa-type opioid receptor. The data set is described as follows: Partial agonist activity at human recombinant kappa opioid receptor expressed in CHO cells assessed as [35S]GTP-gamma-S binding after 3 hrs by liquid scintillation counting relative to (-)U50488. The data set is classed as functional, cell-based. The method in brief: as §1
(In general: Binding of GTPγS marks nucleotide exchange on a G protein.)

In the next data set the target is Mu-type opioid receptor (Homo sapiens, UniProt P35372). The experiment in a line: Displacement of [3H]DAMGO from human recombinant mu opioid receptor expressed in CHO cells after 2 hrs by liquid scintillation counting. The class given is cell-based. The method in brief:
(§2)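 Membranes from CHO cells stably transfected with human DOP, MOP or KOP receptor, in 50 mM Tris-HCl pH 7.4 with a protease inhibitor cocktail. The ~2 nM [3H]radioligand was displaced by 10 drug concentrations, in triplicate, for 2 hr at 25 °C, then filtered over GF/B. Nonspecific binding was set by 20 μM levallorphan (DADLE, DAMGO) or 1 μM (−)-U69,593 (U69,593). Ki (±SD) came from full curves, n=3.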

Data set [6] has as its target T2, Delta-type opioid receptor. The data set is described as follows: Displacement of [3H]DADLE from human recombinant delta opioid receptor expressed in CHO cells after 2 hrs by liquid scintillation counting. The class given is cell-based. In short, it runs like this:
as §2
For orientation: Loss of bound radioactivity is the signal in a displacement assay; it reports binding, not function.

In data set [7] the target is T1, Kappa-type opioid receptor. The experiment in a line: Partial agonist activity at human recombinant kappa opioid receptor expressed in CHO cells assessed as [35S]GTP-gamma-S binding after 3 hrs by liquid scintillation counting. The class given is functional, cell-based. In short, it runs like this: as §1
Data set [8] concerns the target T1, Kappa-type opioid receptor. The experiment in a line: Displacement of [3H]U69593 from human recombinant kappa opioid receptor expressed in CHO cells after 2 hrs by liquid scintillation counting. The class given is cell-based. In short, it runs like this: as §2

T1 sequence (P41145 whole entry): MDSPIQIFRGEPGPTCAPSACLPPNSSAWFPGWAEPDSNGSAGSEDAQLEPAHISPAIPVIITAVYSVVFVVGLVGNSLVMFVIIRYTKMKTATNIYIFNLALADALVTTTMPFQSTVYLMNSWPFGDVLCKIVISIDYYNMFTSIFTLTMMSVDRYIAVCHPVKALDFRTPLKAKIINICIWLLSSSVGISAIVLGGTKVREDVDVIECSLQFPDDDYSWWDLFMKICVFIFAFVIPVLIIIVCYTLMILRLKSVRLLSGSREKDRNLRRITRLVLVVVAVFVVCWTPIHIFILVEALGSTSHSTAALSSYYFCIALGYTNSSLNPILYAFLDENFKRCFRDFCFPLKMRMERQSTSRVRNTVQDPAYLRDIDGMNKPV
T2 sequence (P41143 whole entry): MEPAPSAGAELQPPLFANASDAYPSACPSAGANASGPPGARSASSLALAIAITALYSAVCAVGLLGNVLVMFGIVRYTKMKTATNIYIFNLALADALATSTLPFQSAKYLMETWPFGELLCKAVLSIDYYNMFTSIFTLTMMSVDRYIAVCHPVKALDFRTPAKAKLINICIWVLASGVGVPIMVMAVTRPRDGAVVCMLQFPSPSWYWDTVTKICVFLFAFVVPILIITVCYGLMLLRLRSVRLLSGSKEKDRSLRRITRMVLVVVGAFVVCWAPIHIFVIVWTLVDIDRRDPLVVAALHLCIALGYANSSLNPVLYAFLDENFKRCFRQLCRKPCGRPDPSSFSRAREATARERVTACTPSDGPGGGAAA
Mu-type opioid receptor, sequence (P35372 whole entry): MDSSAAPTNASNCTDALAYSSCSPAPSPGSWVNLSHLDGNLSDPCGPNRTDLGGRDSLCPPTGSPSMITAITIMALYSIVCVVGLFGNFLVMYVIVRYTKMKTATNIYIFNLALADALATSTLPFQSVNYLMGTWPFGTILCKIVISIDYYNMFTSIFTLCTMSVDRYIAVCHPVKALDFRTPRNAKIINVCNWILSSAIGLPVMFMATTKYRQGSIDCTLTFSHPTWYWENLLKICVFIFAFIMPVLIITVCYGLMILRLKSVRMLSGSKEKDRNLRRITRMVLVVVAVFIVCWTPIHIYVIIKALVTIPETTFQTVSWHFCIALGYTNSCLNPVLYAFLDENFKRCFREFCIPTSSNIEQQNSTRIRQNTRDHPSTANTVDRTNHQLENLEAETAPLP

The Emax is the maximal effect, on the per cent scale that the assay sets. Consider `COC(=O)[C@@H]1C[C@H](OC(C)=O)C(=O)[C@H]2[C@@]1(C)CC[C@H]1C(=O)O[C@H](/C=C\c3ccoc3)C[C@]21C`, for which, in data set [1], the Emax turned out to be 105%. Besides, the Activity in data set [2] turned out to be 94%. Further, in [3], the solubility entry is “Insoluble”.
`COC(=O)[C@@H]1C[C@H](OC(C)=O)C(=O)[C@H]2[C@@]1(C)CC[C@H]1C(=O)O[C@H](C=O)C[C@]21C`: the solubility entry in data set [4] is given as “Insoluble”.
One may read the Ki as a dissociation constant, usually derived from enzyme kinetics or from competition with a known ligand. As a reminder, the EC50 is the concentration needed to bring the measured effect to its halfway point. For `COC(=O)[C@@H]1C[C@H](OC(C)=O)C(=O)[C@H]2[C@@]1(C)CC[C@H]1C(=O)O[C@H](C(=O)c3ccccc3)C[C@]21C`, in data set [5], the Emax came to 74%. Also, the Ki on Mu-type opioid receptor is 1490 nM; in [6], > 10000 nM; in data set [8], 70 nM. Also, the Activity in data set [2] amounted to 100%. Further, the EC50 in [7] turned out to be 2280 nM.
